B1: tRNA (parent)
chain: GUUCCGUUGGCGUAAUGGUAACGCGUCUCCCUCCUAAGGAGAAGACUGCGGGUUCGAGUCCCGUACGGAACG

This sample holds only a part of the variants without activity. Bounds are passed on as bounds.

This series covers variants of B1. The series can be described thus: yeast fitness relative to wild type (ratio to wild type); higher = fitter; tRNA-Arg(CCU), competitive growth, 37 C, YPD. An outline of the steps: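 Variants of the tRNA-Arg(CCU) gene were chemically synthesised with a 3% per-site mutation rate across 69 sites and placed at the native genomic locus in Saccharomyces cerevisiae. Six parallel replicates of the pooled strains were competed in YPD at 37°C for 24 hours, and gene amplicons from the start and end populations were read by 100-nucleotide paired-end sequencing. Darwinian fitness relative to wild type was derived from changes in genotype frequencies. Genotypes required ≥ 100 starting reads, and estimates < 0.5 were set to 0.5.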
With GUUCCGUUGGCGUAAUGGUAACGCGUCUCCCUGCUUAGGAGAAGACUGAGGGUUCGAGUCCCGUACGGAACG [C33G A36U C49A], the yeast fitness is at most 0.5. For GUUCCGUUGGCGUAAUGGUAACGCGUCUCCCUGCUAUGGCGAAGACUGCGGGUUCGAGUCCCGUACGGAACG [C33G A37U A40C] the value was at most 0.5; for GUUCCGUUGGCGUAAUGGUAACGCGUCUCCCUGCUUAGAAGAAGACUGCGGGUUCGUGUCCCGUACGGAACG [C33G A36U G39A A57U], at most 0.5; for GUUCCGUUGGCGUAAUGGUAACGCGUCUCCCUGCUAAGGAGAAGUUUGCGGGUUCGAGUCCCGUACGGAACG [C33G A45U C46U], at most 0.5. For GUUCCGUUGGCGUAAUGGUAACGCGUCUCCCUGCUAAGGAGGAGACUGCGGAUUCGAGUCCAGUACGGUUCG [C33G A42G G52A C62A A69U A70U] the value was at most 0.5.

Take GUUCCGUUGGCGUAAUGGUAACGCGUCUCCCUGCUAAGGAGUAGACUGCGGGUUCGAGUGCCGUACGGAACG [C33G A42U C60G]: the yeast fitness was at most 0.5. For GUUCCGUUGGCGUAAUGGUAACGCGUCUCCCUGCUAAGGAGAAGCCUGCGGGUUCGAGUCCCGUAAGGAACG [C33G A45C C66A] the value was 0.514. Next, GUUCCGUUGGCGUAAUGGUAACGCGUCUCCCUGCUAAGGAGGAGACUGUGGGUUCGAGUCCCGUACAGAACG [C33G A42G C49U G67A]: at most 0.5. For GUUCCGUUGGCGUAAUGGUAACGCGUCUCCCUGCUAAGGGGAAGACUGCGGCUUCGAGUCCCGUACGGAACG [C33G A40G G52C] the value was at most 0.5.

In the case of GUUCCGUUGGCGUAAUGGUAACGCGUCUCCCUGCUAAGGUGAAGACUGCGCGUUCGAGUCCCGUACGGAACG [C33G A40U G51C], the yeast fitness was at most 0.5. For GUUCCGUUGGCGUAAUGGUAACGCGUCUCCCUGCUUAGGAGAAGACUGCGGGUUCGAGUCCCGUACGGAACG [C33G A36U] the value was 0.589; for GUUCCGUUGGCGUAAUGGUAACGCGUCUCCCUGCUAAGGAGGAGACUGCGGAUUCGAGUCCAGUACGGAACG [C33G A42G G52A C62A], at most 0.5; for GUUCCGUUGGCGUAAUGGUAACGCGUCUCCCUGCUAAGGAGAAGGCUGCGGGUUCGAGUCCCGUACGGAUCG [C33G A45G A70U], at most 0.5. For GUUCCGUUGGCGUAAUGGUAACGCGUCUCCCUGCUAAGGAGCAGACUGCGGGUUCGAGUCCCGUACAGAACG [C33G A42C G67A] the value was at most 0.5; for GUUCCGUUGGCGUAAUGGUAACGCGUCUCCCUGCUAAGGAGACGACUGCGGGUUCGAGUCCAGUACCGAACG [C33G A43C C62A G67C], 0.743; for GUUCCGUUGGCGUAAUGGUAACGCGUCUCCCUGCUACGGAGAAGCCUGCGGGUUCGAGUCCCGUACGGAACG [C33G A37C A45C], at most 0.5.

For the variant GUUCCGUUGGCGUAAUGGUAACGCGUCUCCCUGCUAAGGUGAAGACUCCGGGUUCGAGUGCCGUACGGAACG [C33G A40U G48C C60G], the yeast fitness is at most 0.5. For GUUCCGUUGGCGUAAUGGUAACGCGUCUCCCUGCUUAGGAGAAGACUGCGGGUUCGUGUCCCGUACGGAACG [C33G A36U A57U] the value was 0.581; for GUUCCGUUGGCGUAAUGGUAACGCGUCUCCCUGCUAAGGAGACGACUGCGGGUUCGAGUCCCGUACGGAACG [C33G A43C], 0.666.

Consider GUUCCGUUGGCGUAAUGGUAACGCGUCUCCCUGCUAAGGAGGAAACUGCGGGUUCGAGUCCCGCACGGAACG [C33G A42G G44A U64C], for which the yeast fitness is at most 0.5. Consider GUUCCGUUGGCGUAAUGGUAACGCGUCUCCCUGCUAAGGAGAGGACUGCGGGUUCGAAUCCCGUACAGUACG [C33G A43G G58A G67A A69U], for which the yeast fitness is 0.573.

Take GUUCCGUUGGCGUAAUGGUAACGCGUCUCCCUGCUAAGGAGAAGACUGCGGGUUCGAGUCCCGUACGGCACG [C33G A69C]: the yeast fitness is 0.742.

As to GUUCCGUUGGCGUAAUGGUAACGCGUCUCCCUGCUAAGGAGAAGACUGCGGGUUCGUGUCCUGUACGGAACG [C33G A57U C62U], the yeast fitness was at most 0.5. Next, GUUCCGUUGGCGUAAUGGUAACGCGUCUCCCUGCUAAGGGGAAGACUGCGGGUUCGAGUCCCGUACGGAACG [C33G A40G]: 0.615; GUUCCGUUGGCGUAAUGGUAACGCGUCUCCCUGCUAAGGCGAAGACUGCGGGUUCGAGUCCCGUACGGAACG [C33G A40C]: 0.697. For GUUCCGUUGGCGUAAUGGUAACGCGUCUCCCUGCUAAGGGGAAGACUGCGGGUUCGAAUCCCGUAGGGAACG [C33G A40G G58A C66G] the value was at most 0.5. Regarding GUUCCGUUGGCGUAAUGGUAACGCGUCUCCCUGCUAGGGCGAAGACUGGGGGUUCGAGUCCCGUACCGAACG [C33G A37G A40C C49G G67C], the yeast fitness was at most 0.5. With GUUCCGUUGGCGUAAUGGUAACGCGUCUCCCUGCUAAGGAGUUGACUGCGGGUUCGAGUCCCGUCCGCAACG [C33G A42U A43U A65C G68C], the yeast fitness stood at 0.553. For GUUCCGUUGGCGUAAUGGUAACGCGUCUCCCUGCUAAGGGGAAGACUGCGCGUUCGAGUCUCGUUCGGAACG [C33G A40G G51C C61U A65U] the value was 0.667; for GUUCCGUUGGCGUAAUGGUAACGCGUCUCCCUGCUAAGGAGAAGACUGCGGGUUCGCGUCCCGUACGGAACG [C33G A57C], at most 0.5; for GUUCCGUUGGCGUAAUGGUAACGCGUCUCCCUGCUAAGGAGAAGACUGCGGGUUCGUGUCCCGUACGGAACG [C33G A57U], at most 0.5.

Take GUUCCGUUGGCGUAAUGGUAACGCGUCUCCCUGCUAGGGAGACGACCGCGGGUUCGACUCCCGUACGGAACG [C33G A37G A43C U47C G58C]: the yeast fitness is at most 0.5. On to GUUCCGUUGGCGUAAUGGUAACGCGUCUCCCUGCUAAGGAGAAGCCUGCGGGUUCGAGUCCCGUACGGAACG [C33G A45C], for which the yeast fitness came to 0.684. For GUUCCGUUGGCGUAAUGGUAACGCGUCUCCCUGCUAAGGAGCAGACUGCGGGUUCGAGUCCCGUACGGAACG [C33G A42C] the value was 0.675; for GUUCCGUUGGCGUAAUGGUAACGCGUCUCCCUGCUAAGGAGUAGACUGCGGGUUCGAGUCCCGUACGGAACG [C33G A42U], 0.73; for GUUCCGUUGGCGUAAUGGUAACGCGUCUCCCUGCUUAGGAGAAAACUGCGGGUUCGAGCCCCGUACGGAACG [C33G A36U G44A U59C], 0.611. For GUUCCGUUGGCGUAAUGGUAACGCGUCUCCCUGCUAAGGGGAGAACUGCGGGUUCGAGUCCCGUACGGAACG [C33G A40G A43G G44A] the value was at most 0.5; for GUUCCGUUGGCGUAAUGGUAACGCGUCUCCCUGCUAAGGGGAAGACUGCGGGUUCGAGACCCGUACGGAACG [C33G A40G U59A], at most 0.5.

The values above are taken from the RNAGym collection of RNA variant scans (doi:10.1126/science.aae0568).
